From PubChem BioAssay
CHOP inh – blocks CHOP induction under ER stress; 220,000 tested, 3.8% active; CHO-K1 CHOP-promoter luciferase, tunicamycin-induced, 15-18 h; inhibition, % at 10 µM; AID 2732;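 active = compounds that reduced the stress-induced luciferase reporter signal by more than about 70% of percent inhibition, limit read from the data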;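 also: 0% = tunicamycin plus vehicle and 100% = wells without tunicamycin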
XBP1 UPR activ – activators of adaptive arm of unfolded protein response (XBP1); CHO-XBP1 luciferase reporter, IRE1-XBP1 UPR activation, luminescence; percent of tunicamycin response, DMSO as zero; activation, % at 20 µM; 330,000 tested, 0.33% active; AID 463104;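 active = versus positive control, 20 µM dose yields 30% or more activation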;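 also: 100% = tunicamycin at 10 µg/mL and 0% = DMSO only wells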
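Assay system: CHO-XBP1 luciferase reporter cells; Schedule: 6 h treatment, 37 °C; Detection: glow luminescence from Steady-Glo reagent; Benchmarks: high control tunicamycin 10 µg/mL final, low control DMSO vehicle only.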
CHOP UPR activ – activators of apoptotic arm of unfolded protein response (CHOP); CHO-CHOP luciferase reporter, UPR activation, luminescence; percent of tunicamycin response over DMSO baseline; activation, % at 10 µM; 330,000 tested, 0.34% active;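 active = at 10 µM dose, activation of 40% or more, normalized to positive control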;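 also: 100% = tunicamycin at 10 µg/mL and 0% = DMSO alone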
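Evaluation: % reporter activation, DMSO baseline versus tunicamycin full activation; System: CHO-CHOP luciferase reporter cell line; Input: 500 cells/well; Incubation: 6 h compound treatment, 37 °C; Measured by: Steady-Glo luciferase luminescence; Dosing: one dose, 10 µM in 0.5% DMSO; Buffer or medium: F12 medium, 10% FBS; Benchmarks: positive tunicamycin 10 µg/mL, negative DMSO alone.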
FXN GAA850 act – increases GAA850 frataxin promoter reporter activity | HEK293 lucGAA850 FXN promoter luciferase reporter, 24 h; percent of 10 µM SAHA response | activation, % at 6 µM | 360,000 tested, 0.56% active | AID 540364;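 active = activation above the average of all compounds screened plus 3 SD, cutoff fixed separately per campaign, cut at about 7.5% in these data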;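 also: 0% = DMSO wells and 100% = 10 µM SAHA wells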
Numbers without * were called inactive. Only a selection was taken, and hits are over-represented in it overall.

O=[N+]([O-])c1ccc(O)c(-c2nc(-c3ccccc3)c(-c3cccs3)[nH]2)c1 was read as CHOP inh 85*, XBP1 UPR activ 9, CHOP UPR activ 7 and FXN GAA850 act 1.
Screening CCCOc1ccc(S(=O)(=O)NCc2ccc(OC)cc2)cc1 returned CHOP inh 80*, XBP1 UPR activ -2, CHOP UPR activ 0 and FXN GAA850 act -2.
CCc1ccc(OC2=NS(=O)(=O)c3ccccc32)cc1 was read as CHOP inh -2 and FXN GAA850 act 2.
For O=C(COC(=O)c1cn(-c2ccccc2)nc1-c1ccccc1)c1ccc([N+](=O)[O-])cc1 the results were CHOP inh 49, XBP1 UPR activ -2 and CHOP UPR activ 6.
For Cc1ccc(NC(=O)Cc2ccc(Cl)cc2)cc1S(=O)(=O)N1CCCCCC1 the results were XBP1 UPR activ -1, CHOP UPR activ 4 and FXN GAA850 act -1.
Screening Cc1ccc(C(C(=O)NC2CCCCC2)N(Cc2ccco2)C(=O)Cc2c[nH]c3ccccc23)o1 (centres undefined) returned CHOP inh 87*, XBP1 UPR activ 0, CHOP UPR activ -1 and FXN GAA850 act -4.
O=C(O)CCSc1ncnc2sc(-c3ccccc3)cc12 was read as CHOP inh 89*, XBP1 UPR activ -5, CHOP UPR activ -9 and FXN GAA850 act -13.
`Cc1ccc2c(c1)sc[n+]2Cc1ccccc1` gave CHOP inh 43, XBP1 UPR activ 3, CHOP UPR activ 4 and FXN GAA850 act 10*.
`O=C1c2ccccc2CCC12OC2c1ccc([N+](=O)[O-])cc1` (centres undefined) gave FXN GAA850 act -1.
Cc1cc(C)nc(N2CCC(C(=O)NC3CCCc4ccccc43)CC2)n1 (centres undefined) was read as CHOP inh 73*, XBP1 UPR activ -2, CHOP UPR activ 0 and FXN GAA850 act 0.
For N=C1/C(=C\c2ccc(-c3cccc(Cl)c3)o2)C(=O)N=C2SC=C(c3ccccc3)N12 the results were CHOP inh -5, XBP1 UPR activ 2, CHOP UPR activ 2 and FXN GAA850 act -1.
Screening COc1ccc(-c2oc(=O)c3cc(OC)c(OC)cc3c2/C=C/c2ccc(OC(C)=O)cc2)cc1 returned XBP1 UPR activ 18, CHOP UPR activ 15 and FXN GAA850 act -1.
`CC(C)CN(C(=O)COC(=O)CCSc1ccc(Cl)cc1)c1c(N)n(Cc2ccccc2)c(=O)[nH]c1=O` gave FXN GAA850 act 1.
For CCCCN1C(=O)C(CC(=O)NC2CCCC2)CC(C(=O)N(C(C)C)C(C)C)=C1C (centres undefined) the results were FXN GAA850 act -2.
For Cc1ccc(C(=O)N/N=C\c2cc3c(cc2Br)OCO3)s1 the results were CHOP inh 93*, XBP1 UPR activ 8, CHOP UPR activ 6 and FXN GAA850 act 5.
O=C1c2cccc(OCc3ccc(F)cc3)c2CCN1Cc1ccc(F)cc1 was read as CHOP inh 85*, XBP1 UPR activ 0, CHOP UPR activ 1 and FXN GAA850 act -3.
`CC(O)(c1cccc(F)c1)c1nc(-c2cc(F)cc(F)c2)cs1` (centres undefined) gave FXN GAA850 act -1.
`Cc1ccc(Cl)cc1-c1cc(C(=O)Nc2ccc(F)cc2)[nH]n1` gave FXN GAA850 act 3.
For CC1(C(=O)NS(=O)(=O)c2cccc(Cl)c2)CCN1C(=O)c1cccc2ccccc12 (centres undefined) the results were FXN GAA850 act 1.
For Cc1ccccc1-c1nc(CS(=O)(=O)CC(=O)Nc2cc(F)ccc2F)c(C)o1 the results were CHOP inh 78*, XBP1 UPR activ -1, CHOP UPR activ -1 and FXN GAA850 act 0.
O=[N+]([O-])c1nn(-c2ccc3c(c2)OCCO3)n(O)c1=NCCC1=CCCCC1 was read as CHOP inh 86*, XBP1 UPR activ 1, CHOP UPR activ 2 and FXN GAA850 act 2.
For CCC(CC)C(=O)N(C)c1c(C)nc2c(OCc3ccc(F)c(F)c3)cccn12 the results were FXN GAA850 act 0.
Screening CCCC(C)(C)C(=O)N1CCC1(C)C(=O)NS(=O)(=O)c1ccc(Cl)cc1 (centres undefined) returned FXN GAA850 act 1.
Screening COc1cc(NC(=O)c2cc(C3CC3)on2)c(OC)cc1Cl returned CHOP inh 84*, XBP1 UPR activ -4, CHOP UPR activ -2 and FXN GAA850 act 0.
For Cc1ccc(-c2nnn(CC(=O)N(CC3CCCO3)C(C(=O)NC3CCCC3)c3ccc(F)cc3)n2)o1 (centres undefined) the results were CHOP inh 80*, XBP1 UPR activ -3, CHOP UPR activ -1 and FXN GAA850 act 3.
`CN(C)c1ccc(/C=C/c2nc3ccccc3s2)cc1` gave CHOP inh 81*, XBP1 UPR activ -5, CHOP UPR activ -7 and FXN GAA850 act -13.
Screening O=C(Nc1cccc2c1CCCC2)c1cc(C2CCCCN2S(=O)(=O)c2cccs2)on1 (centres undefined) returned FXN GAA850 act 1.
For COc1ccc(-c2ccnc(-c3ccc(OCCCF)cc3)n2)cc1 the results were CHOP inh 71*, XBP1 UPR activ 1, CHOP UPR activ -1 and FXN GAA850 act 1.
For N#Cc1ccccc1NC(=O)C1SC(=Nc2ccccc2)C(C(=O)Nc2ccc(Cl)cc2)=C1N (centres undefined) the results were CHOP inh 100*, XBP1 UPR activ -1, CHOP UPR activ 6 and FXN GAA850 act -2.
CC1(C(=O)NS(=O)(=O)c2ccc(C#N)cc2)CCN1C(=O)Cc1ccc(-c2ccccc2)cc1 (centres undefined) was read as FXN GAA850 act -1.
`Cc1ccc(-n2[nH]c(C)c(C=Nc3ccc(S(=O)(=O)Nc4nccs4)cc3)c2=O)cc1` gave CHOP inh -18, XBP1 UPR activ -3 and CHOP UPR activ 2.
`CCOc1cc(CNc2ccc(N(C)C)cc2)cc(Br)c1OCC(=O)NC(C)(C)C` gave CHOP inh 95*, XBP1 UPR activ 2, CHOP UPR activ -2 and FXN GAA850 act 0.
`CCCCc1c(C)c2cc(C)ccc2[nH]c1=O` gave CHOP inh 79*, XBP1 UPR activ 0, CHOP UPR activ -2 and FXN GAA850 act 5.
For CC1=CC(C)(C)N2C(=O)C3(C(C#N)=C(N)Oc4cc(O)ccc43)c3c(C)c(C)cc1c32 (centres undefined) the results were CHOP inh 96*, XBP1 UPR activ 4, CHOP UPR activ 1 and FXN GAA850 act -2.
Screening CCCC(=O)Nc1cc(Cl)ccc1C returned CHOP inh 9, XBP1 UPR activ -1, CHOP UPR activ 0 and FXN GAA850 act -1.
